Data on 17 compounds can be found in article PMC2944037 (Environmental toxicology and chemistry / SETAC, 2010).

Series [1] deals with human estrogen receptor (hER). Conditions: cited from earlier work.
Series [2] relates to human MCF-7 cells. Conditions: proliferation of human MCF-7 cells; cited from earlier work.
The test system of series [3] is alligator estrogen receptor (aER) derived from adult female alligator oviductal tissue. Conditions: cited from earlier work.
Series [4] addresses T1, human estrogen receptor alpha (hERα) (Homo sapiens, UniProt P03372).
T1 sequence (P03372 1-595): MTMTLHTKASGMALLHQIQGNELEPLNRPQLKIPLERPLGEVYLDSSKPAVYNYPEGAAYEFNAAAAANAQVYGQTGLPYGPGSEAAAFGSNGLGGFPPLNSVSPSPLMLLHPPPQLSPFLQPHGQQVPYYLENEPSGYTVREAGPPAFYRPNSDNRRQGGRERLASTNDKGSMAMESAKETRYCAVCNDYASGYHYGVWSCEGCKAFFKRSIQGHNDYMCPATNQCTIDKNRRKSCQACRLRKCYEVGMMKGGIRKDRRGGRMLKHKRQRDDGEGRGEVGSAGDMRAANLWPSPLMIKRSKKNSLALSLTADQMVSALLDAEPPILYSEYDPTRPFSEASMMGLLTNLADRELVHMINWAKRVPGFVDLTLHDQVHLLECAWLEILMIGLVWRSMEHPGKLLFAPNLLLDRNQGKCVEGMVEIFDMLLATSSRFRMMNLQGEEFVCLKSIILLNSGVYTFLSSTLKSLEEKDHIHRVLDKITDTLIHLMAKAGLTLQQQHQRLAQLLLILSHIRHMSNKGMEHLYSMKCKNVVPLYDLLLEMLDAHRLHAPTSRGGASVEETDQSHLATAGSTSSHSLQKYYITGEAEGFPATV
The series is described as follows: Cell-free competitive binding assay with baculovirus-expressed recombinant hERα. Conditions: for RBA, Human: IC50 of 17β-estradiol / IC50 of compound × 100; for Binder class, Human: hERα, displacement of [3H]E2 at highest soluble concentration; for Binding classification for hERα: non-binder <50% E2 displaced, equivocal binder 50% or greater but <80%; for E2 displaced from hERα: maximum displacement of radiolabeled E2. A general note: In a radioligand displacement assay an active substance lowers the binding of a labelled ligand.

The target in series [5] is alligator estrogen receptor alpha (aERα) (Alligator mississippiensis, UniProt Q765N7). The series is described as follows: Cell-free competitive binding assay with baculovirus-expressed recombinant aERα. Details: species or system American alligator (Alligator mississippiensis). The following applies: for Binder class, Alligator: aERα, displacement of [3H]E2 at highest soluble concentration; for Binding classification for aERα: non-binder <50% E2 displaced, equivocal binder 50% or greater but <80%; for RBA, Alligator: IC50 of 17β-estradiol / IC50 of compound × 100; for E2 displaced from aERα: maximum displacement of radiolabeled E2.

The subject of series [6] is endogenous hERα and hERβ. Kind of series: T47D-KBluc transactivation assay. The format is cell-based, human. The procedure, abridged:
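Stably transfected T47D reporter line (endogenous ERα/ERβ, 3×-ERE-TATA-Luc) was plated at 10,000 cells/well and dosed after overnight culture for 24 h. […] After PBS rinse and lysis, luciferase RLU was read with D-luciferin and converted to log fold induction. One-way ANOVA was applied. There were two independent experiments, four wells per treatment.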

The subject of series [7] is aERα. Kind of series: CV1 transactivation assay with exogenous aERα. The format is cell-based, American alligator (Alligator mississippiensis).
The test system of series [8] is hER. The following applies: read-out: EC50, hER agonist; cited from earlier work.
Series [9] deals with alligator embryos. Conditions: cited from earlier work.
Series [10] addresses hERα (Homo sapiens, UniProt P03372). The series is described as follows: CV1 transactivation assay with exogenous hERα. The format is cell-based.
Series [11] concerns CV1 cells. Kind of series: Cell distress observed in the CV1 transactivation assay. The following applies: 30 μM. Type of series: cell-based, monkey.
In series [12] the test system is T47D-KBluc cells. Kind of series: Cytotoxicity observed in the T47D-KBluc assay. The following applies: 30 μM. The format is cell-based, human.

Entries after “also recorded” stand apart in the source; their conditions may differ. Read-outs that look alike come from different tables or passages of the source.

Regarding `CCc1cccc(CC)c1N(COC)C(=O)CCl` [alachlor], the “Binding to hER” value in [1] is “do not bind”. In series [2], the “Activity in the E-screen assay” value was “inactive”. In addition, the “Binding to oviduct-derived aER” value in [3] is listed as “able to bind”.

As usually defined, the IC50 is the concentration that inhibits the measured activity by half. With `ClC(Cl)=C(c1ccc(Cl)cc1)c1ccccc1Cl` [o,p′-DDE, 1-Chloro-2-[2,2-dichloro-1-(4-chlorophenyl)ethenyl]benzene], in series [4], the IC50 is 219 µM; the “RBA, Human” value is given as 0.003; the “Binder class, Human” value was “EB (Equivocal binder: displaced greater than 50%, but less than 80% at the highest soluble concentration.)”; the “Binding classification for hERα” value is recorded as “equivocal binders”. In addition, in series [5], the IC50 was found to be 85.1 µM; the “Binder class, Alligator” value is reported as “EB (Equivocal binder: displaced greater than 50%, but less than 80% at the highest soluble concentration.)”; the “Binding classification for aERα” value is on record as “equivocal binders”.

As to `C[C@]12CC[C@@H]3c4ccc(O)cc4C[C@@H](CCCCCCCCC[S+]([O-])CCCC(F)(F)C(F)(F)F)[C@H]3[C@@H]1CC[C@@H]2O` (some centres unmarked) [ICI, ICI 182,780, reference compound], the “Effect of ICI on E2-elicited transactivation” value in series [6] (1 μM ICI + 30 pM E2, data not shown) is “reversed”. In addition, the “Effect of ICI on E2-elicited transcriptional activation” value in series [7] (1 μM ICI + 10 nM E2, data not shown) was “ablated”.

In the case of `ClC1=C(Cl)[C@]2(Cl)[C@H]3[C@H]([C@H](Cl)C(Cl)[C@@H]3Cl)[C@@]1(Cl)C2(Cl)Cl` (stereo partly drawn) [cis-Nonachlor], in series [4], the “RBA, Human” value was 0.003 and the “Binder class, Human” value is given as “EB (Equivocal binder: displaced greater than 50%, but less than 80% at the highest soluble concentration.)”. Further, in series [5], the “RBA, Alligator” value was found to be 0.006 and the “Binder class, Alligator” value is given as “EB (Equivocal binder: displaced greater than 50%, but less than 80% at the highest soluble concentration.)”.

Turning to `Cl[C@H]1[C@H](Cl)[C@@H](Cl)[C@@H](Cl)[C@H](Cl)[C@H]1Cl` [lindane], the “Activity in the E-screen assay” value in series [2] is “inactive”.

As to `CC(C)(c1ccc(O)cc1)c1ccc(O)cc1` [Bisphenol A, reference compound], in series [4], the “RBA, Human” value is on record as 0.05. In series [5], the IC50 was 1.07 µM and the “RBA, Alligator” value is listed as 0.07.

In general, EC50 refers to the concentration needed to bring the measured effect to its halfway point. Consider `OC(c1ccc(Cl)cc1)(c1ccccc1Cl)C(Cl)(Cl)Cl` (single isomer, unassigned; (-)) [(−) o,p′-dicofol, o,p′-dicofol], for which the EC50 in [8] was 0.51 µM.

`CCNc1nc(Cl)nc(NC(C)C)n1` [Atrazine]: the “Binding to hER” value in [1] is recorded as “do not bind”. In addition, the “Activity in the E-screen assay” value in [2] was “inactive”. Moreover, the “Binding to hERα” value in [4] (at concentrations up to 100 μM) is given as “not able to bind”. In addition, the “Binding classification for hERα” value in series [4] is reported as “not able to bind; also recorded: non-binders”. Besides, the “Binding to aERα” value in [5] (at concentrations up to 100 μM) was “not able to bind”. The “Binding classification for aERα” value in [5] is given as “not able to bind; also recorded: non-binders”. Also, in [9] (33°C, stage 21, single topical egg exposure to 0.14, 1.40, or 14.0 ppm), the Sex reversal result is “no sex reversal at any concentration”. In series [9] (in ovo exposure), the Gonadal aromatase activity result was “did alter gonadal aromatase activity” and the “Plasma E2 concentrations” value is given as “not plasma E2 concentrations”. In addition, the “Binding to oviduct-derived aER” value in series [3] is given as “able to bind”.

In the case of `ClC1=C(Cl)[C@]2(Cl)[C@H]3[C@H]([C@H](Cl)C(Cl)[C@@H]3Cl)[C@@]1(Cl)C2(Cl)Cl` (stereo partly drawn) [trans-Nonachlor], in series [4], the “Binder class, Human” value is reported as “NB (Non-binder: displaced less than 50% 17b-estradiol at the highest soluble concentration.)”; the “E2 displaced from hERα” value came out at 48%; the “Binding classification for hERα” value is given as “non-binder”. Also, in series [5], the “RBA, Alligator” value was determined as 0.005; the “Binder class, Alligator” value is on record as “EB (Equivocal binder: displaced greater than 50%, but less than 80% at the highest soluble concentration.)”; the “E2 displaced from aERα” value is listed as 68%; the “Binding classification for aERα” value was “equivocal binder”.

As for `ClC(Cl)=C(c1ccc(Cl)cc1)c1ccc(Cl)cc1` [p,p′-DDE, 1-Chloro-4-[2,2-dichloro-1-(4-chlorophenyl)ethenyl]benzene], in series [4], the “Binder class, Human” value is “NB (Non-binder: displaced less than 50% 17b-estradiol at the highest soluble concentration.)”; the “E2 displaced from hERα” value is reported as roughly 0%; the “Binding classification for hERα” value is “non-binders”. Further, in [5], the “Binder class, Alligator” value is given as “NB (Non-binder: displaced less than 50% 17b-estradiol at the highest soluble concentration.)”; the “E2 displaced from aERα” value is reported as roughly 28%; the “Binding classification for aERα” value was “non-binders”. The Sex ratio entry in [9] (100 ppb in ovo, 32°C (mixed sex ratio)) is “slight female sex bias”. In series [9] (100 ppb in ovo, 33.5°C), the “Male to female sex reversal” value is on record as “no male to female sex reversal”.

With `ClC1=C(Cl)C2(Cl)C3C(Cl)C(Cl)CC3C1(Cl)C2(Cl)Cl` (centres unmarked) [chlordane], the “Activity in the E-screen assay” value in series [2] is “inactive”. Further, the “Binding to oviduct-derived aER” value in series [3] was “able to bind”.

Turning to `ClC1=C(Cl)C2(Cl)C3C(Cl)C=CC3C1(Cl)C2(Cl)Cl` (centres unmarked) [heptachlor], the “Activity in the E-screen assay” value in series [2] is “inactive”. Further, the “Binding to oviduct-derived aER” value in series [3] is reported as “able to bind”.

As for `Clc1ccc(C(c2ccccc2Cl)C(Cl)(Cl)Cl)cc1` (centres unmarked) [o,p′-DDT, 1-Chloro-2-[2,2,2-trichloro-1-(4-chlorophenyl)ethyl]benzene], in series [5], the IC50 was 0.977 µM and the “RBA, Alligator” value came out at 0.08.

Take `CCNc1nc(Cl)nc(NC(C)(C)C#N)n1` [Cyanazine, cyanazine]: the “Activity in the E-screen assay” value in series [2] is “inactive”. The “Binder class, Alligator” value in series [5] was “NB (Non-binder: displaced less than 50% 17b-estradiol at the highest soluble concentration.)”.

With `OC(c1ccc(Cl)cc1)(c1ccccc1Cl)C(Cl)(Cl)Cl` (racemic) [racemic (±) o,p′-dicofol, o,p′-dicofol], the EC50 in [8] was 4.2 µM.

Consider `OC(c1ccc(Cl)cc1)(c1ccc(Cl)cc1)C(Cl)(Cl)Cl` [p,p′-Dicofol, p,p′-dicofol], for which the “Concentration eliciting maximal transactivation” value was found to be 10 µM in [10] (CV1 assay, hERα); 10 µM in [6] (T47D-KBluc assay); 10 µM in [7] (CV1 assay, aERα). In addition, the “Transcription of estrogen responsive gene with hERα” value in [10] (CV1 cells) is reported as “induced transcription”. Further, the “Transcriptional activation of estrogen-dependent reporter” value in [6] (T47D-KBluc cells) was “dose-dependent increase”. Also, the EC50 in series [6] (read-out: EC50, transcriptional activation through hER, T47D-KBluc cells) was 1.5 µM; in series [7] (read-out: EC50, transcriptional activation through aERα, CV1 cells, 3x-ERE-TATA-Luc) it was 2.8 µM; in series [8] it was 1.6 µM. Moreover, in series [4], the “RBA, Human” value is on record as 0.001. In addition, the “Binder class, Human” value in series [4] is given as “EB (Equivocal binder: displaced greater than 50%, but less than 80% at the highest soluble concentration.)”. Also, the “E2 displaced from hERα” value in [4] was 58%. Further, in [4], the “Binding classification for hERα” value is listed as “equivocal binder”. In addition, the “RBA, Alligator” value in series [5] was determined as 0.02. Further, the “E2 displaced from aERα” value in series [5] stood at 83%. Further, in [5] (read-out: IC50 for aERα), the IC50 came to 4 µM. The “Cell distress (increase in detached cells)” value in series [11] is listed as “cell distress”. In addition, the “Cytotoxicity (cell detachment, cytopathology)” value in series [12] was “toxic to the cells”. The “Transcription of estrogen responsive gene with aERα” value in series [7] (CV1 cells) was “induced transcription”.

On to `Clc1ccc(C(c2ccc(Cl)cc2)C(Cl)Cl)cc1` [p,p′-DDD, 1-Chloro-4-[2,2-dichloro-1-(4-chlorophenyl)ethyl]benzene], for which, in [4], the “Binder class, Human” value is given as “NB (Non-binder: displaced less than 50% 17b-estradiol at the highest soluble concentration.)” and the “Binding classification for hERα” value is reported as “non-binders”. In [5], the “Binder class, Alligator” value is on record as “NB (Non-binder: displaced less than 50% 17b-estradiol at the highest soluble concentration.)” and the “Binding classification for aERα” value is “non-binders”.
